# Laboratory results published in ChEMBL document CHEMBL1126202, “Dual-action penems and carbapenems” (J Med Chem, 1992).
# Experiments:
# Hathewaya histolytica = assay: In vitro antibacterial activity against clostridium histolyticum 503-86; type: functional
# Method in brief: (§1)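 Anaerobic MIC, run in microtiter plates in Schaedler's broth supplemented with coenzyme I and hemin. Incubated in an oxygen-free hydrogen–carbon dioxide atmosphere.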
# Enterobacter cloacae = assay: In vitro antibacterial activity against enterobacter cloacae P99 (constitutive beta-lactamase producer); type: functional
# Method in brief: (§2)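 MIC was determined by agar dilution on Mueller-Hinton agar. Serial 2-fold aqueous dilutions were diluted 10-fold in agar to give final concentrations of 128 to 0.0156 μg/mL. Plates were inoculated by Steers replicator with overnight broth cultures diluted 100-fold.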
# Escherichia coli [1] = assay: In vitro antibacterial activity against Escherichia coli TEM-1 (constitutive beta-lactamase producer); type: functional; method in brief: as §2
# Staphylococcus aureus [2] = assay: In vitro antibacterial activity against staphylococcus aureus smith; type: functional; method in brief: as §2
# [3] = system: Bacteroides thetaiotaomicron; assay: In vitro antibacterial activity against Bacteroides thetaiotaomicron 62B; type: functional
# Method in brief: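 Anaerobic MICs were determined in microtiter plates in Schaedler's broth supplemented with coenzyme I and hemin. Incubation was under an oxygen-free hydrogen-carbon dioxide atmosphere.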
# Escherichia coli [4] = assay: In vitro antibacterial activity against Escherichia coli 257; type: functional
# Klebsiella pneumoniae = assay: In vitro antibacterial activity against klebsiella pneumoniae A; type: functional
# Method in brief: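 Agar-dilution MIC on Mueller-Hinton agar. Serial 2-fold dilutions were made in water, giving final agar concentrations of 128 to 0.0156 μg/mL. Inoculum was an overnight broth culture diluted 100-fold, applied with a multipoint replicator.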
# Clostridioides difficile [5] = assay: In vitro antibacterial activity against Clostridium difficile 651; type: functional
# Pseudomonas aeruginosa [6] = assay: (§3) In vitro antibacterial activity against Ps. aeruginosa 18SH (constitutive beta-lactamase producer)
# Bacteroides fragilis [7] = assay: In vitro antibacterial activity against Bacteroides fragilis F117A; type: functional
# Method in brief: (§4)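 MIC by broth dilution in microtiter plates, run in an oxygen-free hydrogen–carbon dioxide atmosphere. Medium: Schaedler's broth with coenzyme I and hemin added.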
# Staphylococcus aureus [8] = assay: (§5) In vitro antibacterial activity against Staphylococcus aureus 753 (constitutive beta-lactamase producer); type: functional
# Method in brief: (§6)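 MIC by agar dilution on Mueller-Hinton agar. Compounds were serially 2-fold diluted in water, final 128 to 0.0156 μg/mL in agar. Inoculum: overnight broth culture diluted 100-fold, applied with a Steers replicator.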
# Proteus mirabilis [9] = assay: (§7) In vitro antibacterial activity against Proteus mirabilis 90; type: functional
# Method in brief: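 MIC by agar dilution on Mueller-Hinton agar containing 3% agar. Compounds were serially 2-fold diluted in water, final 128 to 0.0156 μg/mL in agar. Inoculum: overnight broth culture diluted 100-fold, applied with a Steers replicator.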
# Staphylococcus aureus [10] = assay: In vitro antibacterial activity against Staphylococcus aureus 67(methicillin resistant); type: functional; method in brief: as §6
# Clostridium perfringens = assay: In vitro antibacterial activity against Clostridium perfringens 13424; type: functional; method in brief: as §4
# Streptococcus pyogenes = assay: In vitro antibacterial activity against Streptococcus pyogenes 4; type: functional
# Method in brief: (§8)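 Streptococcal MICs were determined by agar dilution on brain heart infusion agar supplemented with 20 units/mL bovine liver catalase. Final concentrations were 128 to 0.0156 μg/mL from 2-fold dilutions. Inocula were overnight broth cultures diluted 100-fold, applied by Steers replicator.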
# Bacteroides fragilis [11] = assay: In vitro antibacterial activity against bacteroides fragilis S2; type: functional; method in brief: as §1
# Clostridioides difficile [12] = assay: In vitro antibacterial activity against Clostridium difficile 701; type: functional
# Pseudomonas aeruginosa [13] = assay: microbe, parasite or virus in culture
# Serratia marcescens = assay: In vitro antibacterial activity against serratia marcescens SM (constitutive beta-lactamase producer); type: functional; method in brief: as §2
# Streptococcus pneumoniae = assay: In vitro antibacterial activity against streptococcus pneumoniae 6301; type: functional; method in brief: as §8
# Citrobacter freundii = assay: In vitro antibacterial activity against citrobacter freundii BS-16 (constitutive beta-lactamase producer); type: functional; method in brief: as §2
# Proteus vulgaris = assay: In vitro antibacterial activity against proteus vulgaris ATCC 6380 (constitutive beta-lactamase producer); type: functional
# Method in brief: (§9)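 Proteus MICs were determined by agar dilution on Mueller-Hinton agar containing 3% agar. Serial 2-fold dilutions gave final concentrations of 128 to 0.0156 μg/mL. Plates were replicator-inoculated with 100-fold-diluted overnight broth cultures.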
# Escherichia coli [14] = assay: In vitro antibacterial activity against Escherichia coli UB1005 (nalidixic acid-resistant strain); type: functional; method in brief: as §2
# Staphylococcus aureus [15] = assay: as §5; type: functional; method in brief: as §2; remark: listed apart in the source
# Pseudomonas aeruginosa [16] = assay: In vitro antibacterial activity against Pseudomonas aeruginosa 8780; type: functional; method in brief: as §2
# Escherichia coli [17] = assay: Effect on replication DNA biosynthesis in Escherichia coli H560 (permeabilised cells).; type: functional, organism-based
# Method in brief: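 Toluene-permeabilized E. coli H560 cells were used. Replicative DNA synthesis was measured as ATP-dependent [3H]thymidine incorporation into trichloroacetic acid-insoluble material. IC50 is the concentration giving 50% inhibition.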
# Pseudomonas aeruginosa [18] = assay: as §3; type: functional; method in brief: as §2
# Proteus mirabilis [19] = assay: as §7; type: functional; method in brief: as §9; remark: listed apart in the source
# [20] = Stability in pH 7.4 phosphate buffer at 37 degree C; type: physicochemical
# Method in brief: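 Compounds were held in pH 7.4 phosphate buffer at 37 °C and monitored by reverse-phase HPLC on a PRP-1 column with UV detection at 275–286 nm. The mobile phase was 0.01 M tetradecyltrimethylammonium bromide in pH 8.2 phosphate/acetonitrile. Product-peak decline was followed to at least 50%, and half-life was taken from semilogarithmic plots.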
# Escherichia coli [21] = assay: In vitro antibacterial activity against Escherichia coli 25922; type: functional; method in brief: as §2
SMILES,MIC (Enterobacter cloacae) [mg/L],MIC (Escherichia coli [1]) [mg/L],MIC (Staphylococcus aureus [2]) [mg/L],MIC (Escherichia coli [4]) [mg/L],MIC (Klebsiella pneumoniae) [mg/L],MIC (Staphylococcus aureus [8]) [mg/L],MIC (Staphylococcus aureus [10]) [mg/L],MIC (Streptococcus pyogenes) [mg/L],MIC (Serratia marcescens) [mg/L],MIC (Streptococcus pneumoniae) [mg/L],MIC (Citrobacter freundii) [mg/L],MIC (Proteus vulgaris) [mg/L],MIC (Pseudomonas aeruginosa [16]) [mg/L],MIC (Pseudomonas aeruginosa [18]) [mg/L],MIC (Proteus mirabilis [19]) [mg/L],further results
C[C@@H](O)[C@H]1C(=O)N2C(C(=O)O)=C(SCCNC=N)C[C@H]12.O,0.25,0.25,< 0.0156,0.125,0.125,64,32,< 0.0156,0.25,< 0.0156,2,1,–,–,–,MIC (Hathewaya histolytica): < 0.125 mg/L; MIC [3]: > 128 mg/L; MIC (Clostridioides difficile [5]): 4 mg/L; MIC (Pseudomonas aeruginosa [6]): 1 mg/L; MIC (Bacteroides fragilis [7]): 2 mg/L; MIC (Proteus mirabilis [9]): 2 mg/L; MIC (Clostridium perfringens): < 0.125 mg/L; MIC (Bacteroides fragilis [11]): < 0.125 mg/L; MIC (Clostridioides difficile [12]): 4 mg/L; MIC (Pseudomonas aeruginosa [13]): 2 mg/L
O=C([O-])C1=C(COC(=O)N2CCN(c3cc4c(cc3F)c(=O)c(C(=O)O)cn4C3CC3)CC2)SC2CC(=O)N12.[Na+] (stereo unspecified),0.125,0.125,1,0.25,0.25,–,1,0.125,0.25,0.125,0.25,0.25,16,4,1,MIC (Escherichia coli [14]): 2 mg/L; MIC (Staphylococcus aureus [15]): 2 mg/L; IC50 (Escherichia coli [17]): 2 mg/L; half-life [20]: 16 h; MIC (Escherichia coli [21]): 0.25 mg/L
C[C@@H](O)[C@H]1C(=O)N2C(C(=O)[O-])=C(CO)[C@H](C)[C@H]12.[K+],0.5,0.5,0.125,0.5,0.5,32,32,0.0625,1,0.0625,0.5,0.5,32,16,1,–
